# Source: PubChem (several laboratories)
# In the library only some 1.5% were active in any assay of this set; here they are far more common.
# CTSL1 counter: Fasciola hepatica cathepsin L1 inhibitors, primary screen, counter-screen for PFM18AAP inhibitor project, biochemical, QFRET, fluorogenic peptide substrate; recombinant F. hepatica cathepsin L1, Z-Leu-Arg-MCA fluorescence; inhibition, % at 5.96 µM; 300,000 compounds, 0.49% hits; AID 1906, 2009;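 active means inhibition above the mean of all tested compounds plus 3 SD, set per screening campaign, cut at about 17% in these data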;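 further: 0% = plate median of test compound wells and 100% = 1 µM Z-Phe-Ala-diazomethylketone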
# DAGLB inhibitor: DAGLB lipase inhibitors, primary screen, biochemical, fluorescence, HTS; Diacylglycerol lipase-beta (Homo sapiens), Q8NCG7; HEK293T DAGLB membrane lysate, EnzChek fluorogenic substrate; inhibition, % at 5.17 µM; 340,000 compounds, 0.059% hits; AID 504411, 2011; in the data active means inhibition above about 34%;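 further: 0% = enzyme with vehicle and 100% = wells lacking enzyme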
# MT1-MMP act inh: blockers of MT1-MMP proenzyme processing, primary screen, HT1080 RFP-PRO-GFP cells, GFP/RFP fluorescence; Matrix metalloproteinase-14 (Homo sapiens), P50281; 360,000 compounds, 0.061% hits; GFP/RFP ratio change, % at 20 µM; AID 651647, 2012; GFP/RFP ratio fluorescence, overnight; percent of plate control window, DMSO zero;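 active means GFP/RFP ratio change of at least 30% with cell ATP level not reduced by more than half and red fluorescence within 50% of control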
#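 Test system: HT1080 RFP-PRO-GFP cells; Benchmarks: DMSO and RFP-L50D-GFP cell wells; Timing: cells overnight before dosing, compound overnight, 37 °C, 5% CO2; Compound: one 20 µM compound dose with 1% DMSO; Read-out: GFP/RFP fluorescence ratio.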
# CendR NRP1 mod: modulators of CendR peptide binding to NRP-1, primary screen, biochemical, fluorescence polarization, uHTS; Neuropilin-1 (Homo sapiens), O14786; 360,000 compounds, 0.85% hits; FAM-RPARPAR peptide binding to NRP-1; inhibition, % at 25 µM;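 active means inhibition or corrected inhibition above about 18%, plus a signal ratio from 0.5 to 1.5, limit read from the data, passing the limit was not always enough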
# Target sequence (O14786 whole entry, looked up): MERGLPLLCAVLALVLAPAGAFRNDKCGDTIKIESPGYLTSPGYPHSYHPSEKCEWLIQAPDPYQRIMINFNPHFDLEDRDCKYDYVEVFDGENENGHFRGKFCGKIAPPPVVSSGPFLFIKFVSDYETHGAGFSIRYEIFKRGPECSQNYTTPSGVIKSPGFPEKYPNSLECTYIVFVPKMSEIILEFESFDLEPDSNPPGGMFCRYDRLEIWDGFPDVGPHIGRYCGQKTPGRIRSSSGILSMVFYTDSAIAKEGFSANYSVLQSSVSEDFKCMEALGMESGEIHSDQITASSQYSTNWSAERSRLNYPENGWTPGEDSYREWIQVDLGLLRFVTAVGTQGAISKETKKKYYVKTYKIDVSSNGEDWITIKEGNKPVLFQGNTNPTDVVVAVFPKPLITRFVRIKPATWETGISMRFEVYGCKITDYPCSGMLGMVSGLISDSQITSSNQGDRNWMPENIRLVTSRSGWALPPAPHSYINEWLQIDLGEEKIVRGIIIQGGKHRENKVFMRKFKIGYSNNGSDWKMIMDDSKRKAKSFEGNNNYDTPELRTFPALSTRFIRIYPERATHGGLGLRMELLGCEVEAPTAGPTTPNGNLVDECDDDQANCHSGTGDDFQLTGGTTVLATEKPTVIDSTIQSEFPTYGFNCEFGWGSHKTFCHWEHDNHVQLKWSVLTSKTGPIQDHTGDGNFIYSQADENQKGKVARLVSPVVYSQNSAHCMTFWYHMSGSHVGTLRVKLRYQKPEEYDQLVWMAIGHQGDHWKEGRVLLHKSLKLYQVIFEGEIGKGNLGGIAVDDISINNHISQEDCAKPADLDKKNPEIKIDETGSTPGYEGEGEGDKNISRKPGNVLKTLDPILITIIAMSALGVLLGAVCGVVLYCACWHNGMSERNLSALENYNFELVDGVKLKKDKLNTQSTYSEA
# UCH37 DUB inh: inhibitors of human UCH37 deubiquitinase, primary screen, biochemical, Ub-AMC cleavage, fluorescence. Ubiquitin carboxyl-terminal hydrolase isozyme L5 (Homo sapiens), Q9Y5K5. purified proteasome/UCH37. inhibition, % (no concentration beside the values). 330,000 compounds, 0.33% hits;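 active means mean inhibition over replicate wells above about 20%, limit read from the data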;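 further: 0% = compound-free wells with enzyme and 100% = wells lacking proteasome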
#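 Assay system: Proteasome-bound UCH37. Buffer or medium: pH 7.4 Tris-HCl (50 mM) with ovalbumin, ATP-MgCl2, DTT. Incubation: 30 min preincubation with enzyme, 25 min cleavage at room temperature. Measured by: fluorescence, ex 355 nm, em 460 nm. Read-out basis: percent inhibition. Control set: wells without proteasome as full block, compound-free enzyme plus substrate as uninhibited.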
# An asterisk follows results filed as active; i = inactive; · = no result shown.
SMILES,CTSL1 counter,DAGLB inhibitor,MT1-MMP act inh,CendR NRP1 mod,UCH37 DUB inh
COC(=O)c1cccc2nc3c(C(C)O)cccc3nc12 (stereo not drawn),87*,3,-11,-3,7
O=c1[nH]cnc2sc3c(c12)CCN(Cc1ccccc1)C3,-1,0,-16,-24,-24
Cc1ccc(CN2CCN(Cc3c(C)nn(C(C)C)c3C)CC2CCO)o1 (stereo not drawn),1,3,-2,18*,-1
COC(=O)C(Cc1ccccc1)NC(=O)C(CC(C)C)NC(=O)OC(C)(C)C (stereo not drawn),11,-3,1,0,0
NC(=O)c1ccccc1NC(=O)C(c1ccccc1)c1ccccc1,-1,0,-3,40*,5
CSCCCNC(=S)N1CCN(c2ccc(C(C)=O)cc2)CC1,4,2,4,24*,5
COc1cc(CN2C[C@@H](CO)O[C@@H](n3cnc4c(N5CCN(c6ccccc6)CC5)ncnc43)C2)cc(OC)c1OC,·,·,5,37*,·
COc1ccc(S(=O)(=O)N2CCCCC2c2cc(C(=O)Nc3ccc(OC)cc3C)no2)cc1 (stereo not drawn),·,·,-1,45*,·
CCOCCCNC(=O)C(NC(=O)c1ccccc1O)c1ccc(Cl)cc1 (stereo not drawn),-3,-1,-1,-4,-72
CCCCCCN1C=CC(=C/C=C(\C#N)C(=O)OCC)C=C1,10,-119,-322,132,21*
CC[n+]1c(/C=C/N(C)c2ccccc2)oc2ccc(F)cc21,-1,-2,-4,-162,24*
COc1ccc(CC(=O)NN=Cc2sccc2C)cc1,·,·,·,·,3
O=C(CN(CC1CCCO1)C(=O)CNS(=O)(=O)c1ccc(Cl)cc1)NCC1CCCO1 (stereo not drawn),-8,0,2,30*,-2
O=C(COc1ccc(Br)cc1CO)Nc1ccc(F)cc1,-3,0,-5,26*,-4
CC(C)(C)NC(=O)C(c1cccs1)N(C(=O)c1csnn1)c1cccc(F)c1 (stereo not drawn),-6,3,2,-3,-1
Cc1nccn1CC(=O)NN=Cc1cccc(O)c1,·,·,·,·,0
O=C1NCCN1C(=O)c1cccc(Cl)c1,19*,-2,4,3,2
Oc1c(Cl)cc(Cl)cc1C=NNc1ncc(Br)cn1,·,·,·,·,6
COc1ccc(N/C=C/C(=O)c2ccccc2)cc1,-5,-2,1,8,1
COc1ccccc1C=NNC(=O)c1cc2c(ccc3ccccc32)o1,·,·,·,·,-9
COc1ccc(NS(=O)(=O)c2ccc(C(=O)N3CCN(c4ccc(F)cc4)CC3)cc2)cc1,·,2,4,2,3
COC1=CC2(O)CCCC2=CC1=O (stereo not drawn),-5,5,8,5,30*
C/C(=N/NC(=O)c1cc(-c2ccc(Br)s2)[nH]n1)c1ccco1,1,-1,8,36*,·
CCn1c(SCC(=O)NN=Cc2ccc(C)o2)nnc1-c1ccc(C)cc1,·,·,·,·,1
CN(CC(=O)NNC(=O)c1cccnc1)S(=O)(=O)c1cc(Cl)ccc1Cl,0,0,2,40*,4
SMILES,CTSL1 counter,DAGLB inhibitor,MT1-MMP act inh,CendR NRP1 mod,UCH37 DUB inh
C/C(=N\NC(=O)c1cc([N+](=O)[O-])cc([N+](=O)[O-])c1)c1ccco1,1,-1,7,25*,·
Cc1cc(Cl)ccc1OC(C)C(=O)Nc1ccc([N+](=O)[O-])cn1 (stereo not drawn),7,-6,-1,26*,·
O=c1c(-c2ccccc2)coc2c(CN3CCCCC3)c(O)ccc12,1,2,2,14,i
Cc1ccc(-c2cc(NC(=O)CCl)n(-c3ccccc3)n2)cc1,75*,3,-8,4,5
O=C(CSc1nc(O)c(Cc2ccccc2)c(=O)n1-c1ccccc1)N1CCOCC1,0,-4,2,26*,-2
CCCC=NNC(=O)c1cccc(Br)c1,·,·,·,·,0
COc1ccc(-c2csc(Nc3ccccc3)n2)cc1,5,-1,2,6,5
COc1c(Cl)cc(Cl)cc1C=NNC(=O)c1nnn(-c2nonc2N)c1CN1CCC(C)CC1,·,·,·,·,2
NC(=O)c1cc2cc(Cl)ccc2oc1=NNC(=O)c1cccs1,·,·,·,·,1
O=C(COc1ccc(Cl)cc1)NCc1nnc(SCC(=O)NCCc2ccccc2)o1,0,-2,-1,20*,3
Cc1ccnc(N/C=C(/NC(=O)c2ccccc2)C(=O)N/N=C\c2ccc(Cl)cc2)n1,17*,1,0,5,·
O=C(NN=Cc1cccc(OC(=O)c2ccco2)c1)c1ccc2c(c1)OCO2,·,·,·,·,2
O=C(NCC1CCCO1)C1CCCN(S(=O)(=O)c2ccc(F)cc2)C1 (stereo not drawn),-2,3,-4,1,0
CCc1cc2c(nc1CC)CCN(CCC(C)=NO[C@@H](C)c1cc(-c3c(C)cc(C)cc3C)no1)C2,·,·,·,·,5
COc1ccc(/C=C2\SC(=S)N(CC(=O)OCC(=O)Nc3ccc([N+](=O)[O-])cc3OC)C2=O)cc1,·,0,0,-1,0
COc1ccc(C2(C(=O)NC3CCCCC3)CCOCC2)cc1OC,0,0,14,24*,1
Cc1cccc(C=NNC(=O)c2cc(Br)ccc2OCc2ccccc2)n1,·,·,·,·,7
Cc1c(C=NNC(=O)C(NC(=O)c2ccc3c(c2)OCO3)C(C)C)c2ccccc2n1C (stereo not drawn),·,·,·,·,0
O=c1ccsn1Cc1ccccc1,24*,3,0,28*,2
COc1ccc(C(C)=NNS(=O)(=O)c2ccccc2)c(OC)c1,·,·,·,·,3
O=C(NC(=S)Nc1ccccc1N1CCCC1)c1ccco1,21*,·,-5,28*,·
COc1ccccc1CNC(=O)CCc1nc2ccccc2c(=O)[nH]1,2,-4,-3,-3,-1
COC(=O)CC1C(=O)NCCN1C(=S)Nc1ccc(F)cc1 (stereo not drawn),-4,-1,0,36*,3
COc1cccc(C=NNC(=S)NCCc2ccccc2)c1OC,·,·,·,·,1
Cc1nn(C(=O)CCC(=O)NCc2ccccc2Cl)c2ccccc12,20*,-4,-1,4,2
CC(=O)N1c2ccc(S(=O)(=O)N3CCC(C(=O)Nc4cccc(C)c4)CC3)cc2CC1C (stereo not drawn),3,1,0,31*,0
Cc1noc(C)c1NC(=O)Nc1cccc2c1O[C@@H](CN(C)C)[C@@H](C)CN([C@H](C)CO)C2=O,·,1,-2,10,-1
CCCn1nc(C(=O)Nc2cc(OCC)c(N3CCOCC3)cc2OCC)c2ccccc2c1=O,·,2,5,22*,2
O=C1SCCC1NS(=O)(=O)c1ccc([N+](=O)[O-])cc1 (stereo not drawn),21*,1,1,18,4
COc1ccc(/C=C(\NC(=O)c2ccccc2)C(=O)NCc2ccco2)cc1OC,1,0,1,12,8
